From ChEMBL document CHEMBL1649458, “Antibiotic resistance in Pseudomonas aeruginosa strains with increased mutation frequency due to inactivation of the DNA oxidative repair system” (2009) come the findings set out here.

The structures appear in SMILES notation. In brackets after ≈: the same amount, converted by molar mass. Activity calls are given as the source filed them.

Assay [1] concerns Pseudomonas aeruginosa. Briefly: Antimicrobial activity against Pseudomonas aeruginosa PAO1 harboring DNA oxidative repair system mutY mutant gene complemented with wild type DNA oxidative repair system mutY gene. The format is functional, organism-based.
For assay [2], the system named is Pseudomonas aeruginosa. Briefly: Antimicrobial activity against Pseudomonas aeruginosa PAO1 by Etest. Type of assay: functional. In a few lines: (§1)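 MICs by Etest per manufacturer's instructions on P. aeruginosa strains grown in LB; plates incubated at 37°C.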
Assay [3] relates to Pseudomonas aeruginosa. The assay is described as follows: Antimicrobial activity against Pseudomonas aeruginosa PAO1 harboring DNA oxidative repair system deltamutY::Gm mutant gene by Etest. Type of assay: functional. In a few lines: as §1
The test system of assay [4] is Pseudomonas aeruginosa. Briefly: Antimicrobial activity against Pseudomonas aeruginosa PAO1 harboring DNA oxidative repair system deltamutT::Gm mutant gene by Etest. Type of assay: functional. The essentials:
as §1

Assay [5] relates to Pseudomonas aeruginosa. The assay is described as follows: Antimicrobial activity against Pseudomonas aeruginosa PAO1 harboring DNA oxidative repair system deltamutM::Gm mutant gene by Etest. Type of assay: functional. The essentials:
as §1

The test system of assay [6] is Pseudomonas aeruginosa. Briefly: Antimicrobial activity against Pseudomonas aeruginosa PAO1 assessed as microbial doubling time. Type of assay: functional. The essentials:
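Overnight LB cultures diluted to OD600 0.01 in LB and grown at 37°C. OD600 read every 20 min until stationary phase. OD600 plotted against time on a semilog scale, and doubling time taken from the slope of the straight exponential-phase segment. Value is the mean of three separate cultures ± standard deviation.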

Assay [7] relates to Pseudomonas aeruginosa. The assay is described as follows: Antimicrobial activity against Pseudomonas aeruginosa PAO1 harboring DNA oxidative repair system deltamutY::Gm mutant gene assessed as doubling time. The format is functional. The essentials: (§2)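 Overnight LB cultures adjusted to OD600 0.01 and grown at 37°C; OD600 read every 20 min to stationary phase. Doubling time taken from the slope of the exponential phase on a semilog plot; mean ± SD of three individual cultures.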

Assay [8] relates to Pseudomonas aeruginosa. Briefly: Antimicrobial activity against Pseudomonas aeruginosa PAO1 harboring DNA oxidative repair system deltamutT::Gm mutant gene assessed as doubling time. Type of assay: functional. In a few lines: as §2
Assay [9] concerns Pseudomonas aeruginosa. Briefly: Antimicrobial activity against Pseudomonas aeruginosa PAO1 harboring DNA oxidative repair system deltamutM::Gm mutant gene assessed as doubling time. Type of assay: functional. In a few lines:
as §2

Assay [10] has as its system Pseudomonas aeruginosa. Briefly: Antimicrobial activity against Pseudomonas aeruginosa PAO1 harboring DNA oxidative repair system […] mutant gene complemented with wild type DNA oxidative repair system mutY gene. The format is functional, organism-based.
The test system of assay [11] is Pseudomonas aeruginosa. Briefly: Antimicrobial activity against Pseudomonas aeruginosa PAO1 harboring DNA oxidative repair system mutT mutant gene selected in presence of ciprofloxacin by Etest. The format is functional. The essentials: (§3)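 Resistant colonies picked from population-analysis plates (5% blood agar with twofold antibiotic dilutions) and passaged three times in antibiotic-free LB before Etest MIC determination. MIC is the mean of four colonies, two successive determinations per colony; PAO1 after tobramycin selection is the mean of two colonies.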

The test system of assay [12] is Pseudomonas aeruginosa. The assay is described as follows: Antimicrobial activity against Pseudomonas aeruginosa PAO1 selected in presence of Ceftazidime by Etest. Type of assay: functional. In a few lines: as §3
In assay [13] the test system is Pseudomonas aeruginosa. Briefly: Antimicrobial activity against Pseudomonas aeruginosa PAO1 harboring DNA oxidative repair system mutY mutant gene selected in presence of Ceftazidime by Etest. The format is functional. In a few lines:
as §3

The test system of assay [14] is Pseudomonas aeruginosa. Briefly: Antimicrobial activity against Pseudomonas aeruginosa PAO1 harboring DNA oxidative repair system mutM mutant gene selected in presence of Ceftazidime by Etest. Type of assay: functional. The essentials: as §3
Assay [15] deals with Pseudomonas aeruginosa. Briefly: Antimicrobial activity against Pseudomonas aeruginosa PAO1 harboring DNA oxidative repair system mutT mutant gene selected in presence of Ceftazidime by Etest. The format is functional. In a few lines: as §3
In assay [16] the test system is Pseudomonas aeruginosa. Briefly: Antimicrobial activity against Pseudomonas aeruginosa PAO1 selected in presence of tobramycin by Etest. Type of assay: functional. In a few lines: as §3
The subject of assay [17] is Pseudomonas aeruginosa. Briefly: Antimicrobial activity against Pseudomonas aeruginosa PAO1 harboring DNA oxidative repair system mutY mutant gene selected in presence of tobramycin by Etest. Type of assay: functional. In a few lines: as §3
Assay [18] has as its system Pseudomonas aeruginosa. The assay is described as follows: Antimicrobial activity against Pseudomonas aeruginosa PAO1 harboring DNA oxidative repair system mutM mutant gene selected in presence of tobramycin by Etest. Type of assay: functional. In a few lines: as §3
Assay [19] relates to Pseudomonas aeruginosa. Briefly: Antimicrobial activity against Pseudomonas aeruginosa PAO1 harboring DNA oxidative repair system mutT mutant gene selected in presence of tobramycin by Etest. The format is functional. The essentials:
as §3

Assay [20] deals with Pseudomonas aeruginosa. The assay is described as follows: Antimicrobial activity against Pseudomonas aeruginosa PAO1 selected in presence of ciprofloxacin by Etest. The format is functional. The essentials:
as §3

Assay [21] has as its system Pseudomonas aeruginosa. The assay is described as follows: Antimicrobial activity against Pseudomonas aeruginosa PAO1 harboring DNA oxidative repair system mutY mutant gene selected in presence of ciprofloxacin by Etest. The format is functional. The essentials:
as §3

Assay [22] relates to Pseudomonas aeruginosa. The assay is described as follows: Antimicrobial activity against Pseudomonas aeruginosa PAO1 harboring DNA oxidative repair system mutM mutant gene selected in presence of ciprofloxacin by Etest. Type of assay: functional. In a few lines:
as §3

Assay [23] relates to Pseudomonas aeruginosa. Briefly: Selectivity ratio of MIC for Pseudomonas aeruginosa PAO1 harboring DNA oxidative repair system mutY mutant gene selected in presence of tobramycin to MIC for Pseudomonas aeruginosa PAO1 harboring DNA oxidative repair system mutY mutant gene. The format is functional.
In assay [24] the test system is Pseudomonas aeruginosa. The assay is described as follows: Selectivity ratio of MIC for Pseudomonas aeruginosa PAO1 harboring DNA oxidative repair system mutT mutant gene selected in presence of tobramycin to MIC for Pseudomonas aeruginosa PAO1 harboring DNA oxidative repair system mutT mutant gene. The format is functional.
Assay [25] relates to Pseudomonas aeruginosa. The assay is described as follows: Antimicrobial activity against Pseudomonas aeruginosa PAO1 harboring DNA oxidative repair system mutT mutant gene complemented with wild type DNA oxidative repair system mutT gene. Type of assay: functional, organism-based.

For orientation: MIC means the smallest concentration in the dilution series that meets the test's criterion for growth inhibition. On to `C[C@H]1[C@H](NC(=O)/C(=N\OC(C)(C)C(=O)O)c2csc(N)n2)C(=O)N1S(=O)(=O)O` [AZTREONAM], for which the outcome in [1] and in [10] was Active. For the same molecule, the MIC in assay [2] was found to be 1.5 µg/mL (≈ 3.44 µM); in [3] it was 1 µg/mL (≈ 2.3 µM); in assay [4] it was 1.5 µg/mL (≈ 3.44 µM); in [5], 1.5 µg/mL (≈ 3.44 µM). Moreover, the Time is recorded as 26 min in assay [6], 25.7 min in assay [7], 27.7 min in assay [8] and 27.3 min in [9].
For `CC(C)(O/N=C(\C(=O)N[C@@H]1C(=O)N2C(C(=O)[O-])=C(C[n+]3ccccc3)CS[C@H]12)c1csc(N)n1)C(=O)O` [CEFTAZIDIME], the minimal inhibitory concentration (MIC) in assay [11] came out at 0.44 µg/mL; in [2], 2 µg/mL (≈ 3.66 µM); in assay [3], 1.5 µg/mL (≈ 2.74 µM); in [4] it was 2 µg/mL (≈ 3.66 µM); in assay [5], 1.5 µg/mL (≈ 2.74 µM); in [12], 20 µg/mL. Further, the minimal inhibitory concentration (MIC) is 18 µg/mL in [13]; 26 µg/mL in assay [14]; 18 µg/mL in [15]; 0.5 µg/mL in assay [16]; 0.69 µg/mL in assay [17]; 0.63 µg/mL in assay [18]. Also, the MIC turned out to be 0.38 µg/mL in assay [19], 0.44 µg/mL in assay [20], 0.47 µg/mL in assay [21] and 0.44 µg/mL in assay [22]. Also, the Time in assay [6] is on record as 26 min; in [7], 25.7 min; in [8], 27.7 min; in assay [9], 27.3 min.
For the molecule `O=C(N[C@H](CO)[C@H](O)c1ccc([N+](=O)[O-])cc1)C(Cl)Cl` [CHLORAMPHENICOL], the MIC is 256 µg/mL in [11]; 28 µg/mL in assay [16]; 86 µg/mL in assay [17]; 56 µg/mL in [18]; 20 µg/mL in assay [19]; 256 µg/mL in assay [20]. Further, the MIC in assay [21] and in assay [22] was 256 µg/mL each time. Further, the entries for the “fold change (FC)” value in assay [23] and in assay [24] were 2 and 3, respectively.
`O=C(O)c1cn(C2CC2)c2cc(N3CCNCC3)c(F)cc2c1=O` [CIPROFLOXACIN]: the MIC in assay [11] was 0.75 µg/mL; in [2], 0.19 µg/mL (≈ 0.573 µM); in assay [3] it was 0.19 µg/mL (≈ 0.573 µM); in [5], 0.19 µg/mL (≈ 0.573 µM); in [13] it was 0.17 µg/mL; in assay [14], 0.13 µg/mL. The MIC in assay [15] came to 0.16 µg/mL; in assay [16], 0.32 µg/mL; in assay [17], 0.16 µg/mL; in assay [18] it was 0.11 µg/mL; in assay [19], 0.08 µg/mL; in assay [20], 0.75 µg/mL. Also, the MIC in [21] came out at 0.75 µg/mL; in [22], 0.88 µg/mL. The Time in assay [6] was found to be 26 min; in [7] it was 25.7 min; in [8], 27.7 min; in [9], 27.3 min.
`CCN1CCN(C(=O)N[C@@H](C(=O)N[C@@H]2C(=O)N3[C@@H]2SC(C)(C)[C@@H]3C(=O)O)c2ccccc2)C(=O)C1=O` [PIPERACILLIN]: the result in [1] and in assay [10] was Active. For the same molecule, the MIC in [2], in [3], in assay [4] and in assay [5] was 2 µg/mL (≈ 3.86 µM) throughout. Also, the Time stood at 26 min in assay [6], 25.7 min in assay [7], 27.7 min in assay [8] and 27.3 min in assay [9].
Consider `CN(C)[C@@H]1C(O)=C(C(N)=O)C(=O)[C@@]2(O)C(O)=C3C(=O)c4c(O)cccc4[C@@](C)(O)[C@H]3C[C@@H]12` [TETRACYCLINE], for which the MIC stood at 256 µg/mL in assay [11]; 10 µg/mL in assay [16]; 5.5 µg/mL in assay [17]; 18 µg/mL in assay [18]; 4.25 µg/mL in [19]; 256 µg/mL in [20]. The MIC in [21] and in assay [22] was 256 µg/mL throughout.
In the case of `NC[C@H]1O[C@H](O[C@H]2[C@H](O)[C@@H](O[C@H]3O[C@H](CO)[C@@H](O)[C@H](N)[C@H]3O)[C@H](N)C[C@@H]2N)[C@H](N)C[C@@H]1O` [TOBRAMYCIN], the MIC in [11] was determined as 1.25 µg/mL; in [2] it was 1.5 µg/mL (≈ 3.21 µM); in assay [3], 1.5 µg/mL (≈ 3.21 µM); in assay [4], 1.5 µg/mL (≈ 3.21 µM); in assay [5], 1.5 µg/mL (≈ 3.21 µM); in assay [12], 1.75 µg/mL. The MIC worked out at 2 µg/mL in assay [13]; 2 µg/mL in [14]; 2 µg/mL in assay [15]; 6 µg/mL in assay [16]; 3.75 µg/mL in assay [17]; 3.5 µg/mL in assay [18]. In addition, the MIC is 0.9 µg/mL in assay [19], 1.06 µg/mL in [20], 1.37 µg/mL in assay [21] and 1.19 µg/mL in [22]. The result in [25], in [1] and in assay [10] was Active. Also, the Time is given as 26 min in assay [6], 25.7 min in [7], 27.7 min in [8] and 27.3 min in [9].
